GSTO1 inh: blocks human GSTO1 in RBBP9 counter-screen; inhibition, % at 5.96 µM; AID 1974; hit rate 1.1% among 300,000; recombinant GSTO1, activity-based probe fluorescence polarization; P78417;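 active = inhibition above the campaign mean inhibition plus 3 SD, cut at about 35% in these data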;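 also: 0% = GSTO1-1 with DMSO and 100% = wells lacking GSTO1-1 enzyme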
Apaf-1 inh: inhibitors of human Apaf-1 apoptosome; AID 489030; reconstituted apoptosome caspase-3 activity, DEVD-Rh110 fluorescence; O14727; hit rate 0.71% among 330,000; inhibition, % at 20 µM; active = inhibition of at least 40% at 20 µM;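 also: plate controls were DMSO wells for no effect and DEVD-CHO caspase inhibitor wells for full effect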
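Material: biochemical Apaf-1 apoptosome reconstitution. Medium: Hepes buffer, pH 7.5. Also added: cytochrome c activation, bis-DEVD rhodamine 110 substrate. Timing: 30 min compound preincubation, 50 min activation, room temperature. Measured by: rhodamine 110 fluorescence at Ex 480/Em 540 nm.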
CTSL1 counter: blocks F. hepatica cathepsin L1 in PFM18AAP counter-screen. recombinant F. hepatica cathepsin L1, Z-Leu-Arg-MCA fluorescence. inhibition, % at 5.96 µM. hit rate 0.49% among 300,000;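 active = inhibition above the mean of all tested compounds plus 3 SD, set per screening campaign, cut at about 17% in these data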;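 also: 0% = plate median of test compound wells and 100% = 1 µM Z-Phe-Ala-diazomethylketone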
TDP2 absorb: TDP2 (human) inhibition, absorbance primary screen; recombinant TDP2, T5PNP hydrolysis, p-nitrophenol absorbance 415 nm; inhibition, % at 12.8 µM; hit rate 0.34% among 370,000; AID 720702;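 active = inhibition above the mean of all tested compounds plus 3 SD, set per campaign, cut at about 25% in these data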;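 also: 0% = DMSO with enzyme and 100% = buffer with substrate but no TDP2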
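System – recombinant human TDP2 · Amount – 120 nM TDP2 per well · Buffer or medium – Mg2+-containing Tris-HCl buffer, pH 7.5 · Reagent – T5PNP substrate, 5 mM · Dosing – 12.8 µM single point, 1% DMSO · Incubation – 2 h at 37 °C · Measured by – epi absorbance · Read-out basis – percent inhibition · Benchmarks – high control without enzyme, low control DMSO plus TDP2 · Repeats – singlicate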
PAD4 FP inh: PAD4 (human) enzyme inhibition. Q9UM07. recombinant PAD4, RCA probe fluorescence polarization. inhibition, % at 6.36 µM. hit rate 0.41% among 330,000. AID 485272;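 active = percent inhibition above a cutoff equal to the mean of all tested compounds plus 3 SD, cut at about 15% in these data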;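 also: 0% = PAD4 with RCA probe and DMSO and 100% = probe without PAD4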
Target sequence (Q9UM07 whole entry, looked up): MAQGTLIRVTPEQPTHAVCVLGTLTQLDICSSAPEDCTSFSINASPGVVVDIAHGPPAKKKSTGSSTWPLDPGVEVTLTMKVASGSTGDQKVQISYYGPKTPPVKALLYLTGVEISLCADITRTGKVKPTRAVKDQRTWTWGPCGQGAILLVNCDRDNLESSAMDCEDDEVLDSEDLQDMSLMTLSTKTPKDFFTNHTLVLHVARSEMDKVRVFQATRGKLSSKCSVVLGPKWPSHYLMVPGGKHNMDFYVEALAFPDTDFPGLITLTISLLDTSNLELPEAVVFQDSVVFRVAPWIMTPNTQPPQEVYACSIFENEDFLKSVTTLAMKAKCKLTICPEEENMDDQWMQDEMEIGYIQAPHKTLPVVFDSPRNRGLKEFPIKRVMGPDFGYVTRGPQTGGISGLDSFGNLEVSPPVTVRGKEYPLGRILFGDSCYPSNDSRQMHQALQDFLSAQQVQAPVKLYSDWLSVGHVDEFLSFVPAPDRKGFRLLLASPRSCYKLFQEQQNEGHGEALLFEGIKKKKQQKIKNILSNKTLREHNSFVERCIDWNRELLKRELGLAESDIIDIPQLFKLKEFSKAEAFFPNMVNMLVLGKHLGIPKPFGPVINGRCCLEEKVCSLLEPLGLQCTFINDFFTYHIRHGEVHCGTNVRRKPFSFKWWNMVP
Apaf-1 inh conf2: Apaf-1 inhibition, single-dose confirmed; shares compounds with Apaf-1 inh; reconstituted apoptosome, caspase-3 DEVD-Rh110 fluorescence; inhibition, % at 20 µM; hit rate 25% among 1,800; AID 504614;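 active = mean inhibition of at least 40% at 20 µM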;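 also: plate controls were DMSO wells for no effect and DEVD-CHO caspase inhibitor control wells for full effect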
Rh110 quench: Rh110 signal interference in Apaf-1 inhibitor counter-screen. shares compounds with Apaf-1 inh. Rh110 fluorescence interference, quenched caspase reaction. activation (fluorescence interference), % at 20 µM. 1,800 tested, under 10 active. AID 504615;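 active = signal rise of 40% or more at 20 µM, treated as a fluorescence artifact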
Apaf1 inh interf: Apaf-1 inhibitor counter-screen fluorescence artifact; shares compounds with Apaf-1 inh; fluorescence interference counterscreen, Apaf-1 assay format; IC50, µM; 460 tested, under 10 active; AID 588538; call rule not given here
* marks the source's active call; other numbers are inactive results. Shown are actives, neighbours in structure and some others; about 1.8% of the full set was active somewhere.

How did O=C(Nc1nc2ncccn2c1-c1ccc(F)cc1)c1ccccc1 do in these assays?
TDP2 absorb: -4

How did O=C(COC(=O)c1ccc([N+](=O)[O-])o1)NCc1ccccc1 do in these assays?
Apaf-1 inh: 17; TDP2 absorb: 0; PAD4 FP inh: -12

How did COC(=O)c1ccccc1-c1ccc(/C=C2\C(=O)N(c3ccccc3)N=C2c2ccccc2)o1 do in these assays?
GSTO1 inh: 7; Apaf-1 inh: 62*; CTSL1 counter: -2; TDP2 absorb: 1; PAD4 FP inh: -13; Apaf-1 inh conf2: 13; Rh110 quench: 9

Results for Cc1ccc2[nH]c3c(c2c1)CN(C(=O)CN1CCCc2ccccc21)CC3 ?
GSTO1 inh: 12; Apaf-1 inh: 78*; CTSL1 counter: 2; TDP2 absorb: 15; PAD4 FP inh: -21; Apaf-1 inh conf2: 15; Rh110 quench: 8

What do the screens show for `CCCC(=O)OCCNc1cc(SCc2ccco2)c2nonc2c1[N+](=O)[O-]`?
GSTO1 inh: 23; Apaf-1 inh: 57*; CTSL1 counter: 12; TDP2 absorb: 13; PAD4 FP inh: 4; Apaf-1 inh conf2: -1; Rh110 quench: 0

Results for Cc1cc(C(=O)N/N=C/c2c(C)[nH]n(-c3ccccc3)c2=O)n[nH]1 ?
GSTO1 inh: 6; Apaf-1 inh: 77*; CTSL1 counter: 4; TDP2 absorb: -6; PAD4 FP inh: -17; Apaf-1 inh conf2: 80*; Rh110 quench: 2; Apaf1 inh interf: >100

What do the screens show for `CSCCC(NC(=O)c1ccccc1Br)C(=O)N1CCN(C(C)=O)CC1` (stereo not given)?
Apaf-1 inh: 48*; TDP2 absorb: -3; PAD4 FP inh: 1; Apaf-1 inh conf2: 37; Rh110 quench: -1

What do the screens show for `COc1ccc(C2=Nn3c(nnc3-c3ccccc3F)SC2)cc1OC1CCCC1`?
Apaf-1 inh: 47*; TDP2 absorb: -9; PAD4 FP inh: -2; Apaf-1 inh conf2: 23; Rh110 quench: 9

How did O=C1c2ccccc2C(=O)c2c1cccc2-n1nnc2ccccc21 do in these assays?
GSTO1 inh: -3; Apaf-1 inh: 5; CTSL1 counter: -1; TDP2 absorb: 0; PAD4 FP inh: -1

What do the screens show for `CCN(CC(=O)Nc1cc(S(=O)(=O)N2CCOCC2)ccc1Cl)Cc1ccccc1`?
Apaf-1 inh: 42*; TDP2 absorb: -4; PAD4 FP inh: 5; Apaf-1 inh conf2: 29; Rh110 quench: 9

How did CC1(c2ccc(OC(F)F)cc2)NC(=O)N(CC(=O)Nc2ccc(N3CCCCC3)cc2)C1=O (stereo not given) do in these assays?
GSTO1 inh: -6; Apaf-1 inh: 53*; CTSL1 counter: 4; TDP2 absorb: -14; PAD4 FP inh: 0; Apaf-1 inh conf2: 19; Rh110 quench: 4

What do the screens show for `CC1(C)Oc2ccc(C(=O)NCCCN3CCCC3)cc2NC1=O`?
TDP2 absorb: 0

How did C[C@H]1[C@@H](OC(=O)NCc2ccccc2Cl)CC[C@@]23CCCN2C(=O)CCC[C@@H]13 do in these assays?
TDP2 absorb: 7

What do the screens show for `Nc1cccc2cnccc12`?
GSTO1 inh: 5; Apaf-1 inh: 67*; CTSL1 counter: 2; TDP2 absorb: 22; PAD4 FP inh: -5; Apaf-1 inh conf2: 15; Rh110 quench: 1

Results for CCO[C@@H]1OC(C(=O)N2CCN(Cc3ccc4c(c3)OCO4)CC2)=C[C@H](c2ccc(C(F)(F)F)cc2)[C@H]1CCCO ?
GSTO1 inh: 2; Apaf-1 inh: 42*; CTSL1 counter: 2; TDP2 absorb: -3; PAD4 FP inh: 3; Apaf-1 inh conf2: 20; Rh110 quench: 16

Bioassay records (PubChem)
